Results published in ChEMBL document CHEMBL1667740, “Phenolic glycosides with antimalarial activity from Grevillea "Poorinda Queen"” (J Nat Prod, 2011).

Tests used:
Plasmodium falciparum [1] = test: Antimalarial activity against chloroquine-sensitive Plasmodium falciparum D6 infected in human O positive red blood cells assessed as inhibition of [3H]-hypoxanthine uptake after 48 hrs; format: functional, organism-based
How it was run: (§1)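 Synchronised ring-stage parasites (sorbitol selection) kept in RPMI-1640 with HEPES, glucose, hypoxanthine, gentamycin, 10% human plasma and 4% O+ RBCs under 5% O2/5% CO2/90% N2 at 37 °C. Assay at 2% hematocrit and 1% parasitemia in hypoxanthine-free medium. DMSO stocks of 20-25 mg/mL, ten 2-fold dilutions in triplicate, 48 h. [3H]-hypoxanthine (0.2 µCi) added at 24 h. IC50 taken against compound-free controls.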

[2] = Selectivity index, ratio of IC50 for human HepG2 cells to IC50 for Plasmodium falciparum 3D7
[3] = Selectivity index, ratio of IC50 for human HEK293 cells to IC50 for Plasmodium falciparum 3D7
HEK293 = test: Cytotoxicity against human HEK293 cells after 72 hrs by alamar blue assay; format: cell-based; conditions: HEK293, 72 h
How it was run: (§2)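 HEK-293 and HepG2 cells grown in RPMI 1640 with 10% FBS and L-glutamine at 37 °C. Seeded at 5 × 10^3 cells/well and left 24 h before drug addition. Compounds tested from 312 to 0.6 µg/mL, artesunate and chloroquine from 120 µM to 60 nM, in triplicate for 72 h. DMSO vehicle and cell-free background wells as controls. 10% Alamar Blue added for 2 h, fluorescence read at ex 530/em 595 nm. IC50 from at least two independent experiments, mean ± SD.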

HepG2 = test: Cytotoxicity against human HepG2 cells after 72 hrs by alamar blue assay; format: cell-based; conditions: HepG2, 72 h; how it was run: as §2
Plasmodium berghei [4] = test: Antimalarial activity against Plasmodium berghei infected in mouse assessed as reduction of parasite infection at 2 mg/kg, sc qd for 4 days relative to control; format: functional; set-up: scale not given: the % may be the effect or the level left; conditions: route subcutaneous
Plasmodium berghei [5] = test: Antimalarial activity against Plasmodium berghei infected in mouse assessed as reduction of parasite infection at 1 mg/kg, sc qd for 4 days relative to control; format: functional; set-up: scale not given: the % may be the effect or the level left; conditions: route subcutaneous
Plasmodium berghei [6] = test: Antimalarial activity against Plasmodium berghei infected in mouse assessed as reduction of parasite infection at 32 mg/kg, sc bid for 4 days relative to control; format: functional; set-up: scale not given: the % may be the effect or the level left; conditions: route subcutaneous
How it was run: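 Peters 4-day suppressive test in female mice (n = 6) inoculated intraperitoneally with 20 × 10^6 P. berghei ANKA-infected erythrocytes. Test articles dissolved in Tween 80/ethanol (7:3, v/v), diluted 10-fold in distilled water, and given subcutaneously from D0 (about 2 and 6 h post-inoculation) over 4 days. Chloroquine prepared in water. Giemsa-stained thin smears on D+1 to D+4. Microscopic % infected erythrocytes, suppression at D+4 versus vehicle control.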

Plasmodium falciparum [7] = test: Antimalarial activity against chloroquine and pyrimethamine-resistant Plasmodium falciparum K1 infected in human O positive red blood cells assessed as inhibition of [3H]-hypoxanthine uptake after 48 hrs; format: functional, organism-based; how it was run: as §1
Plasmodium berghei [8] = test: Antimalarial activity against Plasmodium berghei infected in mouse assessed as reduction of parasite infection at 32 mg/kg, sc qd for 4 days relative to control; format: functional; set-up: scale not given: the % may be the effect or the level left; conditions: route subcutaneous
Plasmodium falciparum [9] = test: Antimalarial activity against multidrug-resistant Plasmodium falciparum TM90-C2B infected in human O positive red blood cells assessed as inhibition of [3H]-hypoxanthine uptake after 48 hrs; format: functional, organism-based; how it was run: as §1
Plasmodium falciparum [10] = test: Antimalarial activity against chloroquine, pyrimethamine, and mefloquine-resistant Plasmodium falciparum Dd2 infected in human O positive red blood cells assessed as inhibition of [3H]-hypoxanthine uptake after 48 hrs; format: functional, organism-based; how it was run: as §1
Mus musculus = test: Toxicity in mouse assessed as physical stress at 32 mg/kg, sc qd for 4 days; format: organism-based; set-up: dose 32 mg/kg, route subcutaneous; conditions: in vivo, 96 h
How it was run: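 Tolerability in healthy mice: subcutaneous dosing for 4 days. Mice watched for physical stress, namely ruffled coat, extreme pallor, weight loss, shaking and reduced mobility.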

Plasmodium falciparum [11] = test: Antimalarial activity against chloroquine-sensitive Plasmodium falciparum 3D7 infected in human O positive red blood cells assessed as inhibition of [3H]-hypoxanthine uptake after 48 hrs; format: functional, organism-based; how it was run: as §1
Plasmodium falciparum [12] = test: Antimalarial activity against multidrug-resistant Plasmodium falciparum TM93-C1088 infected in human O positive red blood cells assessed as inhibition of [3H]-hypoxanthine uptake after 48 hrs; format: functional, organism-based; how it was run: as §1

| SMILES | IC50 (Plasmodium falciparum [1]) | SI [2] | SI [3] | IC50 (HEK293) | IC50 (HepG2) | Activity (Plasmodium berghei [4]) | Activity (Plasmodium berghei [5]) | Activity (Plasmodium berghei [6]) | IC50 (Plasmodium falciparum [7]) | Activity (Plasmodium berghei [8]) | IC50 (Plasmodium falciparum [9]) | IC50 (Plasmodium falciparum [10]) | Activity (Mus musculus) | IC50 (Plasmodium falciparum [11]) | IC50 (Plasmodium falciparum [12]) |
| --- | --- | --- | --- | --- | --- | --- | --- | --- | --- | --- | --- | --- | --- | --- | --- |
| C[C@H]1O[C@H](OC[C@H]2O[C@@H](Oc3cc(O)c4c(=O)c(O)c(-c5ccc(O)c(O)c5)oc4c3)[C@H](O)[C@@H](O)[C@H]2O)[C@@H](O)[C@@H](O)[C@@H]1O (stereo in doubt) | > 500 µM |  |  |  |  |  |  |  |  |  |  |  |  |  |  |
| C[C@H]1[C@H](OC(=O)CCC(=O)O)O[C@@H]2O[C@@]3(C)CC[C@H]4[C@H](C)CC[C@@H]1[C@@]24OO3 [ARTESUNATE] |  | 374 | 150 | 2.9 µM | 12.7 µM |  |  |  |  |  |  |  |  |  |  |
| CCN(CC)CCCC(C)Nc1ccnc2cc(Cl)ccc12 (stereo not given) [CHLOROQUINE] |  | 415 | 600 | 12 µM | 8.3 µM | 97% | 58% |  |  |  |  |  |  |  |  |
| O=C1C=CC(O)(/C=C/C(=O)OC[C@H]2O[C@@H](Oc3ccc(O)cc3)[C@H](O)[C@@H](O)[C@@H]2O)C=C1 [ROBUSTASIDE D] | 5.1 µM | 37 | 33 | 195 µM | 221 µM |  |  | 95% | 3 µM | 21% | 5.3 µM | 3 µM | Non-toxic | 5.5 µM | 4.1 µM |
| O=C(/C=C/C1(O)C=CC(O)CC1=O)OC[C@H]1O[C@@H](Oc2ccc(O)cc2)[C@H](O)[C@@H](O)[C@@H]1O (stereo not given in full) [ROBUSTASIDE E] | 55.5 µM | > 10 | > 10 | > 690 µM | > 690 µM |  |  |  | 29.4 µM |  | 36.2 µM | 55.5 µM |  | 77.4 µM | 25.3 µM |
| COc1ccc(O)c(/C=C\C(=O)OC[C@H]2O[C@@H](Oc3ccc(O)cc3)[C@H](OC(=O)/C=C\c3cc(OC)ccc3O)[C@@H](O)[C@@H]2O)c1 [ROBUSTASIDE F] | 14.7 µM |  |  |  |  |  |  |  |  |  |  |  |  |  |  |
